According to paper PMC10866054 (Journal of Enzyme Inhibition and Medicinal Chemistry, 2024):

Experiments:
MDA-MB-231 = assay: MTT cytotoxicity, MDA-MB-231; type: cell-based; conditions: Homo sapiens, MDA-MB-231, read-out: Cytotoxic activity IC50, MDA-MB-231
PC-3 = assay: MTT cytotoxicity, PC-3; type: cell-based, human; conditions: for IC50: read-out: Cytotoxic activity IC50, PC-3, MTT, mean ± SD of three experiments; for fold superior to IC50 of the erlotinib, PC-3: PC-3 cell line, vs erlotinib
PI3Kβ (p110β/p85α) = PI3Kβ (p110β/p85α) (Homo sapiens, UniProt P42338); assay: PI3Kβ Assay Kit; type: biochemical
PI3Kδ = PI3Kδ (Homo sapiens, UniProt O00329); assay: PI3K isoform ELISA kit, PI3Kδ; type: biochemical
HCT-116 = assay: MTT cytotoxicity, HCT-116; type: cell-based; conditions: Homo sapiens, HCT-116, read-out: Cytotoxic activity IC50, HCT-116
HEPG-2 = assay: MTT cytotoxicity, HEPG-2; type: cell-based, human; conditions: for IC50: Homo sapiens, HepG2, read-out: Cytotoxic activity IC50, HEPG-2
[1] = MTT cytotoxicity, normal prostate epithelial cells; type: cell-based; conditions: human, HPrEC normal primary prostate epithelial cells
EGFR = EGFR (Homo sapiens, UniProt P00533); assay: EGFR Kinase Assay Kit; type: biochemical
PI3Kα = PI3Kα (Homo sapiens, UniProt P42336); assay: PI3K isoform ELISA kit, PI3Kα; type: biochemical; conditions: mean ± SD of three experiments
PI3Kγ = PI3Kγ (Homo sapiens, UniProt P48736); assay: PI3K isoform ELISA kit, PI3Kγ; type: biochemical
AKT = assay: RT-qPCR gene expression of AKT in PC-3 cells; type: cell-based, human; conditions: PC-3 cells treated at IC50 3.56 µM, compared to untreated cells
Method in brief: (§1)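 Control and treated cells (1×10^5) were trypsinised, spun at 5000 rpm and washed in PBS. Total RNA was isolated and cDNA synthesised. Gene-specific mRNA was measured by qPCR with IDT-designed primers, with a GAPDH primer pair included. Expression was given relative to untreated control cells.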

m-TOR = assay: RT-qPCR gene expression of m-TOR in PC-3 cells; type: cell-based, human; conditions: PC-3 cells treated at IC50 3.56 µM, compared to untreated cells
Method in brief: as §1

P53 = assay: RT-qPCR gene expression of P53 in PC-3 cells; type: cell-based, human; conditions: PC-3 cells treated at IC50, vs untreated PC-3
Method in brief: as §1

BAX = assay: RT-qPCR gene expression of BAX in PC-3 cells; type: cell-based, human; conditions: PC-3 cells treated at IC50, vs untreated PC-3
Method in brief: as §1

BCl-2 = assay: RT-qPCR gene expression of BCl-2 in PC-3 cells; type: cell-based, human; conditions: PC-3 cells treated at IC50, vs untreated PC-3
Method in brief: as §1

caspase 3 = assay: RT-qPCR gene expression of caspase 3 in PC-3 cells; type: cell-based, human; conditions: PC-3 cells treated at IC50, vs untreated PC-3
Method in brief: as §1

caspase 8 = assay: RT-qPCR gene expression of caspase 8 in PC-3 cells; type: cell-based, human; conditions: PC-3 cells treated at IC50, vs untreated PC-3
Method in brief: as §1

PC-3 cells [2] = assay: Cell cycle analysis; type: cell-based, human; conditions: compound at IC50, 24 h
PC-3 cells [3] = assay: Annexin V/propidium iodide staining for apoptosis; type: cell-based, human

Chain of PI3Kβ (p110β/p85α) (P42338 whole entry, canonical isoform): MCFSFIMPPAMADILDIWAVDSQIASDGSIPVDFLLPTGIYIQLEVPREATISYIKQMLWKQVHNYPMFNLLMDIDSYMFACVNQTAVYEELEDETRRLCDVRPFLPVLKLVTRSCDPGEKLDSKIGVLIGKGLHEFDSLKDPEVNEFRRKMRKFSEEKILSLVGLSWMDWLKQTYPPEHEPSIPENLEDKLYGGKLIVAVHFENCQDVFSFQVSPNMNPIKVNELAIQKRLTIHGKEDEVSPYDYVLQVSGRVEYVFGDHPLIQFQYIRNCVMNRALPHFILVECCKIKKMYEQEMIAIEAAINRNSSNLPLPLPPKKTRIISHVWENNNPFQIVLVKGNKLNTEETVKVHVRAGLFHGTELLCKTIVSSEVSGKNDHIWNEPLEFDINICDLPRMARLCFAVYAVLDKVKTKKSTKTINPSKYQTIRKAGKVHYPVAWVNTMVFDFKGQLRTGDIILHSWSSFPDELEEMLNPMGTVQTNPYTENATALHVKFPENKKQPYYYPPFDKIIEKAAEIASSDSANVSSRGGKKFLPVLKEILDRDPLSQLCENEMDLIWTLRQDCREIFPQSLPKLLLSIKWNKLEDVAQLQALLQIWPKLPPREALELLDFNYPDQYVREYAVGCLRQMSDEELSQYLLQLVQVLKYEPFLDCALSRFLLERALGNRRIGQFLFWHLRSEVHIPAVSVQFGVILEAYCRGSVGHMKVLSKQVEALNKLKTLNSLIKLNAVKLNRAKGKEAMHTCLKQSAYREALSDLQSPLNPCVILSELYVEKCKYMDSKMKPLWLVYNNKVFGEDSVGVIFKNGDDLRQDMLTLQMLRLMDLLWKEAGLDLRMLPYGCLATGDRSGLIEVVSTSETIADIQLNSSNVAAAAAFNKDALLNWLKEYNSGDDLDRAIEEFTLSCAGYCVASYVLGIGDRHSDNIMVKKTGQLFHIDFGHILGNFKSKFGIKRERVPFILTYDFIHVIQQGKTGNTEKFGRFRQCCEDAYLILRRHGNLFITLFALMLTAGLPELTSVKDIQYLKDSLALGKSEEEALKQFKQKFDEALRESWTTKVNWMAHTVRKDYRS
Chain of PI3Kβ (p110β/p85α) (P27986 whole entry partner, canonical isoform): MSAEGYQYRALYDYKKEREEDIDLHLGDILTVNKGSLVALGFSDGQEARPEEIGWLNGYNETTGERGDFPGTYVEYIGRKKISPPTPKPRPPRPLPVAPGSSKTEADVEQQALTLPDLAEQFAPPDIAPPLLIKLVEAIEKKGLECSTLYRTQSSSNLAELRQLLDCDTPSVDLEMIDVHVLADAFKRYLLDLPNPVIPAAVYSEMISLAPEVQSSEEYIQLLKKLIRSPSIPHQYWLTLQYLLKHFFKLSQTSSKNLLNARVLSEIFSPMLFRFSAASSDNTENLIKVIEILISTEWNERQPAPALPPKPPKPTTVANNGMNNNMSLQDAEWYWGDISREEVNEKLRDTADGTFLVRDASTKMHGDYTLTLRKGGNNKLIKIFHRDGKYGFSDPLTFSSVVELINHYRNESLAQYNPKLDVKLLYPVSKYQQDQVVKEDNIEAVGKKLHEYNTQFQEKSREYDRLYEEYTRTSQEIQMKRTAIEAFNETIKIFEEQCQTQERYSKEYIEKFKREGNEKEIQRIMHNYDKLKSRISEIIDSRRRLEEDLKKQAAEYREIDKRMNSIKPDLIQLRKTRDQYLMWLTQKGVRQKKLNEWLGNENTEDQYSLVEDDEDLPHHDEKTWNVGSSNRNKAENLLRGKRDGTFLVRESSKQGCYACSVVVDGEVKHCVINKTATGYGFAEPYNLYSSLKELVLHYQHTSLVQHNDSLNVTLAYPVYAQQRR
Chain of PI3Kδ (O00329 whole entry, canonical isoform): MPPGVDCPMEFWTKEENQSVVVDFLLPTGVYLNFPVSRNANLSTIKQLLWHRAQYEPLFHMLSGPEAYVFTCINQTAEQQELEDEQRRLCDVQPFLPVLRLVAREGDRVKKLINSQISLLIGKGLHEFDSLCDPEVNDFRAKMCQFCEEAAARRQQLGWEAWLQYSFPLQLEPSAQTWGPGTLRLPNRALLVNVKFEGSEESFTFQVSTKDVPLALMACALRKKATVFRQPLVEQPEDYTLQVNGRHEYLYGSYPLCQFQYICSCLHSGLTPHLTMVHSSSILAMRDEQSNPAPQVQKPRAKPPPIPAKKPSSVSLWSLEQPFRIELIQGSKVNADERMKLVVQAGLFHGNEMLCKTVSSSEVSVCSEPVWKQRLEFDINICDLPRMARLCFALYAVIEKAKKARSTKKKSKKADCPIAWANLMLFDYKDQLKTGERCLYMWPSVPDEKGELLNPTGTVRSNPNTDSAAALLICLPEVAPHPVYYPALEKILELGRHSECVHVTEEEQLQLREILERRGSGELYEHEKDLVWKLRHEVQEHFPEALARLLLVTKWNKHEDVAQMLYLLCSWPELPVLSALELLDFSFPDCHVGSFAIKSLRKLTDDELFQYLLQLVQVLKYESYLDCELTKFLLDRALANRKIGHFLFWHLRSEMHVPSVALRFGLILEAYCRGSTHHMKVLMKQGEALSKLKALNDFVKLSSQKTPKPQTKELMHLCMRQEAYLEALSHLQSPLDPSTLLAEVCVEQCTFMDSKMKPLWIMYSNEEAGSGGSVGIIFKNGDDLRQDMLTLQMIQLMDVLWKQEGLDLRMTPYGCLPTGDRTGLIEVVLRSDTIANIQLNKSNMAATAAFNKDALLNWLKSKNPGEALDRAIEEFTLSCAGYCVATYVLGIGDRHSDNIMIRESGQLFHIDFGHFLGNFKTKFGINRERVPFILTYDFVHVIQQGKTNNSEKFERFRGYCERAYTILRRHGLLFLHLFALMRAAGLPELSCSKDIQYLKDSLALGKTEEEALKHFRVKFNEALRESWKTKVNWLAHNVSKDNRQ
Chain of PI3Kδ (P27986 whole entry partner, canonical isoform): as the sequence (P27986 whole entry partner, canonical isoform) above
Chain of PI3Kα (P42336 whole entry, canonical isoform): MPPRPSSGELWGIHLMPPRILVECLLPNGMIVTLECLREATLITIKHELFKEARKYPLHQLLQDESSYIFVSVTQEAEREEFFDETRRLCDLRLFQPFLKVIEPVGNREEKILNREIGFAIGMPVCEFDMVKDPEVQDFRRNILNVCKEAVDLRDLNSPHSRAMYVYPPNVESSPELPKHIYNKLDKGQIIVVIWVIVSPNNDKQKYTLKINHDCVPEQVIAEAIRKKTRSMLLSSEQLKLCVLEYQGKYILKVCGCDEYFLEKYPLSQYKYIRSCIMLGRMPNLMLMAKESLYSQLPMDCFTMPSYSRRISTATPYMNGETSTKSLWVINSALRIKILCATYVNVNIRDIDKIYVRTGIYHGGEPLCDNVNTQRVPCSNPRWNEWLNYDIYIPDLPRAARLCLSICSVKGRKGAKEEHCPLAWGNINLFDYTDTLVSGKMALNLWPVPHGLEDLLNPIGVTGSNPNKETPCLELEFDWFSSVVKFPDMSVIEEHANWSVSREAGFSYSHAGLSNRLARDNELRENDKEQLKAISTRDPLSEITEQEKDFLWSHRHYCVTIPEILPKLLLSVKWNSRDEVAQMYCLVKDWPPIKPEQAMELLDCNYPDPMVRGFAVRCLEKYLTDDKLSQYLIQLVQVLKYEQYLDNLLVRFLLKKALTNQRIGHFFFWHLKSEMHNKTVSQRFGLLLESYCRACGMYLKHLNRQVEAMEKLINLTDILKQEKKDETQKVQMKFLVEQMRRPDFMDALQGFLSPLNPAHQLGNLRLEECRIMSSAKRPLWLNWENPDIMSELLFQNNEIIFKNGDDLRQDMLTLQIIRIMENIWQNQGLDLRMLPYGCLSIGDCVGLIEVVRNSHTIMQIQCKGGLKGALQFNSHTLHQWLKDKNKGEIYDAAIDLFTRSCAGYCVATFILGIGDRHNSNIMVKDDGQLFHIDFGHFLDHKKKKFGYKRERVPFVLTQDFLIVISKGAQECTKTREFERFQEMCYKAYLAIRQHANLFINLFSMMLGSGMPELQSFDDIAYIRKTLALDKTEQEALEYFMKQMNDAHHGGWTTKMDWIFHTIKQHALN
Chain of PI3Kα (P27986 whole entry partner, canonical isoform): as the sequence (P27986 whole entry partner, canonical isoform) above
Chain of PI3Kγ (P48736 whole entry, canonical isoform): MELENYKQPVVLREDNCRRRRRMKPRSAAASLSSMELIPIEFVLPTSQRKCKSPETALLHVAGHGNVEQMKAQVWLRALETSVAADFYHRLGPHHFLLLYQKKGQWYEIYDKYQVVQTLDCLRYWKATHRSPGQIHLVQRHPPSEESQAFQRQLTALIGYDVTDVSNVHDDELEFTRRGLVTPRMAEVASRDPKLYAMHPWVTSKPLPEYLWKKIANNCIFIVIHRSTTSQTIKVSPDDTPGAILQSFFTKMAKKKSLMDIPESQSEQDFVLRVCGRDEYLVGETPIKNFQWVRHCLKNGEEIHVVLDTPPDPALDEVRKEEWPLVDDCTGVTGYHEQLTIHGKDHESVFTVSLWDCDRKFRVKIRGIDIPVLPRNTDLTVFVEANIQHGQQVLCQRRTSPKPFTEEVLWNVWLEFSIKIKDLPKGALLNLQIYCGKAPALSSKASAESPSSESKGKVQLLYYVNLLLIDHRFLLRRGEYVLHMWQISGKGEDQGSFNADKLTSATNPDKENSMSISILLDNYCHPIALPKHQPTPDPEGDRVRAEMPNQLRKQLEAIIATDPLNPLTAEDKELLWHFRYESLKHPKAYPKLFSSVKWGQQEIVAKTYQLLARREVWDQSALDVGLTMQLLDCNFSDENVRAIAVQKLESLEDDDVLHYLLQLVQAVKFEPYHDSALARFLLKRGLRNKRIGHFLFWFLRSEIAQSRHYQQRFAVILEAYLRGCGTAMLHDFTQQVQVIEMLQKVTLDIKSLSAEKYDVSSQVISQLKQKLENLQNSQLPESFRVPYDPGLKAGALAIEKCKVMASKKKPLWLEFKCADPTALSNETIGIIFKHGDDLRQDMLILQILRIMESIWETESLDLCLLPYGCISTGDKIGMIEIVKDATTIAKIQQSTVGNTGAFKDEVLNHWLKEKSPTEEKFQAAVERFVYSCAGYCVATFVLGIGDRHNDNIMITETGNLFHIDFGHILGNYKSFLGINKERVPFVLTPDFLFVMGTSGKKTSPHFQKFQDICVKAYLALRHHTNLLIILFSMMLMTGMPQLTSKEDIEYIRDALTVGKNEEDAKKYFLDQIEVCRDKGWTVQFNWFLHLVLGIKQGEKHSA

Work on `CCCOc1ccc2c(C)c(CC)c(=O)oc2c1C` [Compound 9b, 3-Ethyl-4,8-dimethyl-7-propoxy-2H-chromen-2-one] yielded an IC50 (MDA-MB-231) of over 50 µM.

“7-((amino-5-(isopropylthio)-4H-1,2,4-triazol-3-yl)methoxy)-3-ethyl-4,8-dimethyl-2H-chromen-2-one [Compound 8]” showed an IC50 (PC-3) of over 50 µM.

Work on `C=CCNC(=S)NNC(=O)COc1ccc2c(C)c(CC)c(=O)oc2c1C` [Compound 6b, N-Allyl-2-(2-((3-ethyl-4,8-dimethyl-2-oxo-2H-chromen-7-yl)oxy)acetyl)hydrazine-1-carbothioamide] yielded an IC50 (MDA-MB-231) of over 50 µM.

For `CCc1c(C)c2ccc(OCC(=O)NN=Cc3ccc([N+](=O)[O-])cc3)cc2oc1=O` [Compound 4a, 2-((3-Ethyl-4-methyl-2-oxo-2H-chromen-7-yl)oxy)-N'-(4-nitrobenzylidene) acetohydrazide], the IC50 (MDA-MB-231) was 23.6 ± 0.36 µM, the “fold superior to IC50 of the erlotinib, PC-3” value (from here on “fold superior to IC50”) (PC-3) was 1.2 fold and the IC50 (PI3Kβ (p110β/p85α)) was 0.792 µM.

`CCOc1ccc2c(C)c(CC)c(=O)oc2c1C` [Compound 9a, 7-Ethoxy-3-ethyl-4,8-dimethyl-2H-chromen-2-one] gave an IC50 (MDA-MB-231) of over 50 µM.

`CCc1c(C)c2ccc(OCC=Cc3ccccc3)c(C)c2oc1=O` [Compound 9e, 7-(Cinnamyloxy)-3-ethyl-4,8-dimethyl-2H-chromen-2-one] showed an IC50 (MDA-MB-231) of over 50 µM.

Work on `Cc1c(Cc2ccccc2)c(=O)oc2c(C)c(OCC(=O)NN=Cc3ccccc3)ccc12` [Compound 4c, 2-((3-Benzyl-4,8-dimethyl-2-oxo-2H-chromen-7-yl)oxy)-N'-benzylideneacetohydrazide] yielded an IC50 (MDA-MB-231) of 8.5 ± 0.85 µM.

In the case of `C=CCOc1ccc2c(C)c(CC)c(=O)oc2c1C` [Compound 9d, 7-(Allyloxy)-3-ethyl-4,8-dimethyl-2H-chromen-2-one], the IC50 (MDA-MB-231) is reported as over 50 µM.

With `CCc1c(C)c2ccc(OCc3nnc(S)n3N)c(C)c2oc1=O` [Compound 7, 7-((4-amino-5-mercapto-4H-1,2,4-triazol-3-yl)methoxy)-3-ethyl-4,8-dimethyl-2H-chromen-2-one] the IC50 (MDA-MB-231) was over 50 µM.

`O=c1cc(N2CCOCC2)oc2c(-c3ccccc3)cccc12` [LY294002, reference compound] showed an IC50 (PI3Kδ) of 7.42 ± 0.36 µM.

Work on `CCNC(=S)NNC(=O)COc1ccc2c(C)c(CC)c(=O)oc2c1C` [Compound 6a, N-Ethyl-2-(2-((3-ethyl-4,8-dimethyl-2-oxo-2H-chromen-7-yl)oxy)acetyl)hydrazine-1-carbothioamide] yielded an IC50 (MDA-MB-231) of over 50 µM.

In the case of `CCc1c(C)c2ccc(OCC(=O)NNC(=S)Nc3ccccc3)c(C)c2oc1=O` [Compound 6c, 2-(2-((3-Ethyl-4,8-dimethyl-2-oxo-2H-chromen-7-yl)oxy)acetyl)-N-phenylhydrazine-1-carbothioamide], the IC50 (MDA-MB-231) is reported as over 50 µM.

Work on `Cc1c(Cc2ccccc2)c(=O)oc2c(C)c(OCC(=O)NN=Cc3ccc([N+](=O)[O-])cc3)ccc12` [Compound 4e, 2-((3-Benzyl-4,8-dimethyl-2-oxo-2H-chromen-7-yl)oxy)-N'-(4-nitrobenzylidene)acetohydrazide] yielded an IC50 (MDA-MB-231) of 24.3 ± 2.28 µM, an IC50 (PC-3) of 23.1 ± 1.2 µM and an IC50 (PI3Kβ (p110β/p85α)) of 0.992 µM.

Work on `Cc1c(Cc2ccccc2)c(=O)oc2c(C)c(OCC(=O)NN=Cc3ccc(Cl)cc3)ccc12` [Compound 4d, 2-((3-Benzyl-4,8-dimethyl-2-oxo-2H-chromen-7-yl)oxy)-N'-(4-chlorobenzylidene)acetohydrazide] yielded an IC50 (MDA-MB-231) of over 50 µM.

For `Cc1c(Cc2ccccc2)c(=O)oc2c(C)c(OCC(=O)NN=Cc3ccco3)ccc12` [Compound 4b, 2-((3-Benzyl-4,8-dimethyl-2-oxo-2H-chromen-7-yl)oxy)-N'-(furan-2-ylmethylene)acetohydrazide], the IC50 (MDA-MB-231) was 11.8 ± 0.98 µM and the “fold superior to IC50” value (PC-3) was 1.36 fold.

Compound `C#Cc1cccc(Nc2ncnc3cc(OCCOC)c(OCCOC)cc23)c1` [Erlotinib, erlotinib, reference compound] has an IC50 (MDA-MB-231) of 11.1 ± 1.11 µM, an IC50 (HCT-116) of 17.8 ± 1.15 µM and an IC50 (HEPG-2) of 22.1 ± 0.46 µM. It also gave an IC50 [1] of 63.5 ± 5.56 µM.

For `CC(=NNC(=O)COc1ccc2c(C)c(Cc3ccccc3)c(=O)oc2c1C)c1ccc(Br)cc1` [Compound 5, 2-((3-benzyl-4,8-dimethyl-2-oxo-2H-chromen-7-yl)oxy)-N'-(1-(4-bromophenyl)ethylidene)acetohydrazide], the IC50 (MDA-MB-231) was 46.3 ± 2.7 µM, the “fold superior to IC50” value (PC-3) was 3.45 fold and the IC50 (HCT-116) was 19.8 ± 0.55 µM. The “cytotoxic activity times higher than erlotinib, HEPG-2” value (HEPG-2; HEPG-2 cell line, vs erlotinib) was 1.5 times, the IC50 (HEPG-2) was 14.2 ± 1.2 µM and the IC50 [1] was 95.5 ± 1.3 µM. The IC50 (EGFR) was 0.181 µM, the IC50 (PI3Kβ (p110β/p85α)) was 0.261 µM and the “PI3Kβ inhibitory activity relative to LY294002” value (PI3Kβ (p110β/p85α); vs LY294002 as reference PI3Kβ inhibitor) was “twofold”. The IC50 (PI3Kα) was 2.89 ± 0.33 µM, the IC50 (PI3Kγ) was 5.04 ± 0.21 µM and the IC50 (PI3Kδ) was 5.49 ± 0.29 µM. The “downregulation of AKT gene expression” value (AKT) was 2.5 fold, the “downregulation of m-TOR gene expression” value (m-TOR) was 2.6 fold and the “induced expression of P53 gene” value (P53) was 3.83 fold. The “expression of BAX gene” value (BAX) was 5.6 fold, the “downregulation of BCl-2 gene” value (BCl-2) was 0.30 fold and the “upregulation of caspase 3 gene” value (caspase 3) was 5.40 fold. The “upregulation of caspase 8 gene” value (caspase 8) was 2.96 fold, the “percentage of cells in G1 phase” value (PC-3 cells [2]) was 52.09% and the “percentage of cells in G2/M phase” value (PC-3 cells [2]) was 5.8%. The “percentage of cells in S phase” value (PC-3 cells [2]) was 42.11%, the “proportion of early apoptotic cells” value (PC-3 cells [3]; compound at IC50, lower right quadrant) was 22.62% and the “proportion of late apoptotic cells” value (PC-3 cells [3]; compound at IC50, upper right quadrant) was 13.33%.
